SIAE primary = inhibitors of human sialic acid acetylesterase SIAE; Q9HAT2; SIAE FP-Rh probe binding, fluorescence polarization; inhibition, % at 9.66 µM; hit rate 0.69% among 370,000;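 active = inhibition above a cutoff: mean of compounds within the control limits plus 3 SD of those, cut at about 17% in these data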
rCAG binder = binds r(CAG) RNA repeats; r(CAG) RNA repeat, TO-PRO-1 dye displacement fluorescence; inhibition, % at 3 µM; hit rate 1.3% among 370,000;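 active = inhibition above the plate cutoff, the mean of all test compounds on that plate plus 3 SD, cut at about 35% in these data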;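 note: higher means more dye released from RNA so lower well fluorescence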
HTRA1 inhibitor = HTRA1 (human) protease inhibition; hit rate 0.5% among 340,000; recombinant HTRA1, FP-rhodamine activity-based probe, fluorescence polarization; AID 504803; inhibition, % at 5.96 µM; in the data active = inhibition above about 36%
ABHD4 inh = inhibits mouse alpha/beta hydrolase domain 4. purified mABHD4, FP-Rh probe fluorescence polarization. inhibition, % at 8.92 µM. hit rate 0.54% among 370,000. AID 720543;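 active = inhibition exceeding the mean over every tested compound plus 3 SD, cut at about 30% in these data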
Target sequence (Q8VD66 whole entry, looked up, the tested form may be a part): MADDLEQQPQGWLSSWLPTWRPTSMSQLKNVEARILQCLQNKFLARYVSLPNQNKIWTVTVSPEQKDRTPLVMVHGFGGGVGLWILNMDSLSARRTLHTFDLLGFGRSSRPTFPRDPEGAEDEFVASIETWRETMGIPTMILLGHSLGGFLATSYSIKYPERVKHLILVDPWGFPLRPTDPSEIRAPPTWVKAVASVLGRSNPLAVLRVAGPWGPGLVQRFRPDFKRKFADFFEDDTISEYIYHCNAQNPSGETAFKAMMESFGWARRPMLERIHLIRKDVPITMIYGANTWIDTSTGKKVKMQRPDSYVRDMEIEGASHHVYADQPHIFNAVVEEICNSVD
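system = mouse ABHD4 enzyme, wild type | medium = HEPES pH 7.0, NaCl, Pluronic buffer | also added = FP-Rh probe | incubation = Enzyme–compound pre-incubation 45 min, then probe 60 min, both 25 °C | technique = fluorescence polarization, excitation 525 nm, emission 598 nm, BODIPY TMR filters | controls = S159A mutant high control, sample median low control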
PRMT1 inh = blocks human protein arginine methyltransferase 1; Q99873; recombinant PRMT1, activity-based probe fluorescence polarization; inhibition, % at 2.79 µM; hit rate 1.3% among 370,000; AID 652257;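 active = inhibition above about 21% made by adding two undisclosed values, limit read from the data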
Numbers stand for hits. An excerpt weighted towards active compounds, which were near 3.3% of everything screened.

For O=C1NC(=S)N(c2ccccc2)C(=O)C1C(c1ccncc1)C1C(=O)NC(=S)N(c2ccccc2)C1=O (configuration not stated) the results were SIAE primary inactive, rCAG binder inactive, HTRA1 inhibitor inactive, ABHD4 inh inactive and PRMT1 inh 28.2.
CC[C@H](C)/C=C(C)/C=C/C1=CC2=C(Cl)C(=O)[C@](C)(OC(C)=O)C(=O)C2=CO1 was read as HTRA1 inhibitor 70.4.
For O=c1[nH]c2cc(Cl)ccc2n1C1CCN(Cc2ccc(-c3nc4ccc(F)cc4nc3-c3ccccc3)cc2)CC1 the results were SIAE primary inactive, rCAG binder inactive, ABHD4 inh inactive and PRMT1 inh inactive.
Screening O=c1[nH]c(=O)n(Cc2ccco2)c(O)c1C=NCc1ccc2c(c1)OCO2 returned SIAE primary inactive, rCAG binder inactive, HTRA1 inhibitor inactive, ABHD4 inh inactive and PRMT1 inh 23.2.
`Cc1ccc(OCCOc2cccc(C=C3C(=O)NC(=O)NC3=O)c2)cc1` gave SIAE primary inactive, rCAG binder inactive, HTRA1 inhibitor inactive, ABHD4 inh inactive and PRMT1 inh 22.2.
Screening COc1ccc(C(=O)NC(=S)N2C[C@H]3C[C@H](C2)c2cccc(=O)n2C3)cc1OC returned SIAE primary inactive, rCAG binder inactive, HTRA1 inhibitor inactive, ABHD4 inh inactive and PRMT1 inh inactive.
For Cc1ccc(-n2nc(C)c3c2NC(=O)CSC3c2ccc3c(c2)OCO3)cc1 (configuration not stated) the results were SIAE primary inactive, rCAG binder inactive, HTRA1 inhibitor inactive, ABHD4 inh inactive and PRMT1 inh inactive.
CC(C)C(CN1CCC(C)(c2cccc(O)c2)[C@@H](C)C1)NC(=O)C1Cc2ccc(O)cc2CN1 (some centres not stated) was read as SIAE primary inactive, rCAG binder inactive, ABHD4 inh inactive and PRMT1 inh inactive.
For CCOc1cccc(OCC)c2c(C)[n+](CC3CCCO3)c(C)c1-2 (configuration not stated) the results were HTRA1 inhibitor 49.9.
Screening CCc1ccccc1NC(=O)CSc1nnc([C@@H](N)Cc2c[nH]c3ccccc23)o1 returned SIAE primary inactive, rCAG binder inactive, HTRA1 inhibitor inactive, ABHD4 inh inactive and PRMT1 inh 23.9.
Screening O=C(NCCN1CCC2(CC1)C(=O)NCN2c1ccccc1)C(c1ccccc1)c1ccccc1 returned SIAE primary inactive, rCAG binder inactive, ABHD4 inh inactive and PRMT1 inh inactive.
`CC(C)C[C@H]1C(=O)N2CCCC2[C@]2(O)O[C@](NC(=O)[C@@H]3C=C4c5cccc6[nH]cc(c56)CC4N(C)C3)(C(C)C)C(=O)N12` (some centres not stated) gave HTRA1 inhibitor 45.2.
`COc1ccc(CCNCC2CCCO2)cc1` (configuration not stated) gave SIAE primary inactive, rCAG binder inactive, HTRA1 inhibitor inactive, ABHD4 inh inactive and PRMT1 inh inactive.
Screening Cc1ccc(CC2C(=O)N(C)C(=O)N(C)C2=O)s1 returned SIAE primary inactive, rCAG binder inactive, HTRA1 inhibitor inactive, ABHD4 inh inactive and PRMT1 inh 21.2.
`CN1OC[C@@H]2CN3C4(C[C@@H]21)c1ccccc1C3(c1ccccc1)c1ccccc14` gave SIAE primary inactive, rCAG binder inactive, ABHD4 inh inactive and PRMT1 inh inactive.
For NC(N)=N/N=C/c1cn(-c2ccccc2)nc1-c1cccs1 the results were SIAE primary inactive, rCAG binder 35.7, HTRA1 inhibitor inactive, ABHD4 inh inactive and PRMT1 inh inactive.
Screening O=C(NCCN1CCC2(CC1)C(=O)NCN2c1ccccc1)c1cc(C(F)(F)F)ccc1C(F)(F)F returned SIAE primary inactive, rCAG binder inactive, ABHD4 inh inactive and PRMT1 inh inactive.
Clc1ccc([C@H]2CC3CCC2N3)cn1 (some centres not stated) was read as SIAE primary inactive, rCAG binder inactive, ABHD4 inh inactive and PRMT1 inh inactive.
For COC(=O)C1(N(C)c2ccccc2)CCN(Cc2ccccc2)CC1 the results were SIAE primary inactive, rCAG binder inactive, ABHD4 inh inactive and PRMT1 inh inactive.
Screening C[CH2][Hg][S]c1ccccc1C(=O)O returned SIAE primary inactive, rCAG binder inactive, HTRA1 inhibitor inactive, ABHD4 inh inactive and PRMT1 inh 83.7.
`CN1C(=O)[C@@]23C[C@]4(c5c[nH]c6ccccc56)c5ccccc5N(S(=O)(=O)c5ccccc5)[C@@H]4N2C(=O)[C@@H]1SS3` gave SIAE primary inactive, ABHD4 inh inactive and PRMT1 inh inactive.
Screening N#Cc1ccc2nc(-c3ccc(CN4CCC(n5c(=O)[nH]c6cc(Cl)ccc65)CC4)cc3)c(-c3ccccc3)nc2c1 returned SIAE primary inactive, rCAG binder inactive, ABHD4 inh inactive and PRMT1 inh inactive.
`CNCCc1ccc(O)c(O)c1` gave SIAE primary inactive, rCAG binder inactive, HTRA1 inhibitor inactive, ABHD4 inh inactive and PRMT1 inh 21.4.
CN1C[C@H](CO)C=C2c3cccc4[nH]cc(c34)C[C@H]21 was read as SIAE primary inactive, rCAG binder inactive, HTRA1 inhibitor inactive, ABHD4 inh inactive and PRMT1 inh 22.8.
CC(C)COC(=O)c1ccccc1C(=O)OCC(C)C was read as SIAE primary inactive, rCAG binder inactive, HTRA1 inhibitor inactive, ABHD4 inh inactive and PRMT1 inh inactive.
For CCCOc1ccc(C(=O)NC(=S)N2C[C@H]3C[C@H](C2)c2cccc(=O)n2C3)cc1 the results were SIAE primary inactive, rCAG binder inactive, HTRA1 inhibitor inactive, ABHD4 inh inactive and PRMT1 inh 24.6.
C=CCOc1ccc(CC2C(=O)N(C)C(=O)N(C)C2=O)cc1 was read as SIAE primary inactive, rCAG binder inactive, HTRA1 inhibitor inactive, ABHD4 inh inactive and PRMT1 inh inactive.
For Cc1cccc2nc(-c3ccccc3)c(-c3ccc(CN4CCC(n5c(=O)[nH]c6cc(Cl)ccc65)CC4)cc3)nc12 the results were SIAE primary inactive, rCAG binder inactive, ABHD4 inh inactive and PRMT1 inh inactive.
Screening CCCCn1c(O)c(C=NCc2ccc3c(c2)OCO3)c(=O)[nH]c1=O returned SIAE primary inactive, rCAG binder inactive, HTRA1 inhibitor inactive, ABHD4 inh inactive and PRMT1 inh inactive.
`O=C1NC(=O)N(c2ccccc2F)C(=O)/C1=C/c1ccc(Sc2nc3ccccc3[nH]2)o1` gave SIAE primary inactive, rCAG binder 45.8, HTRA1 inhibitor inactive, ABHD4 inh inactive and PRMT1 inh 25.0.
Screening CC(C)[C@H]1C(=O)N2CCC[C@H]2[C@]2(O)O[C@](NC(=O)[C@@H]3C=C4c5cccc6[nH]cc(c56)C[C@H]4N(C)C3)(C(C)C)C(=O)N12 returned HTRA1 inhibitor inactive.
`COc1ccc(C2SCC(=O)Nc3c2c(C)nn3-c2ccccc2)cc1` (configuration not stated) gave SIAE primary inactive, rCAG binder inactive, HTRA1 inhibitor inactive, ABHD4 inh inactive and PRMT1 inh 23.1.
`CN1C(=O)C(=Cc2ccccc2OCc2ccccc2Cl)C(=O)N(C)C1=O` gave SIAE primary inactive, rCAG binder inactive, HTRA1 inhibitor inactive, ABHD4 inh inactive and PRMT1 inh 22.7.

Assay outcomes deposited in PubChem by The Scripps Research Institute Molecular Screening Center.
